Experimental data taken from the RNAGym collection of RNA variant scans (doi:10.1126/science.aae0568).
Variants at the floor of the assay were thinned out.

B1: tRNA (parent)
chain: GUUCCGUUGGCGUAAUGGUAACGCGUCUCCCUCCUAAGGAGAAGACUGCGGGUUCGAGUCCCGUACGGAACG

Variants of: B1
Experiment: yeast fitness relative to wild type (ratio to wild type); higher = fitter; tRNA-Arg(CCU), competitive growth, 37 C, YPD
In short: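 Amplicons of the tRNA-Arg(CCU) gene were sequenced, 100-nucleotide paired-end, from the start population and from each end population of a pooled yeast competition. The competition, in six parallel replicates, lasted 24 hours in YPD at 37°C. Fitness relative to wild type was calculated from changes in genotype frequencies. Genotypes had to have ≥ 100 starting reads, and estimates < 0.5 were set to 0.5.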

Going from GUUCCGUUGGCGUAAUGGUAACGCCUCUCCCUCCUAAGGAGAUGACUGCAGGUUCGAGUCCCGUACGGAACG to GUUCCGUAGGCAUAAUGGUCACGCGUCUCCCUCCUAAGGAGAAGACUGCGGGUUCCAGACCCGUACGGAACG, the yeast fitness falls from 0.704 to 0.581.

Compared with GUUCCGAUGGCGUAAUGGUAACGCGUCUCCCUCGUAAGGAGAAGACUGCGGGUUCGAGUCCUGUACGCAACG, GCUCCGUUGGCGUAAUGGUAACGCGUCUCCCUCCUAAGGAGAGGACUGCGGGUUCGCGUCCCGUUCGGAACG is lower in yeast fitness: 0.559 for the first, ≤ 0.5 for the second.

Going from GUUCCGUUGUCGUAUUGGUAACGCGUCUCCGUCCUAAGGAGAAGACUGCCGGUUCGAGCCCUGUACGGAACG to GUUCCGUUGGCGUAAUGAUAACGAGUCUCCCUCCUAAGGAGAAGACUGCGGGUUCGAGUCCCGUACGGAACG, the yeast fitness rises from ≤ 0.5 to 0.564.

GUUCCGUUGGCGUAAUGGUAACGCGUCUGCCUCCUAAGGAAAAGACUGCGGGUUCGGGUCCCGUACGGAACG and GUUUCGUUGGCGUAAUGGUAACGCGUUUCCCUCCCAAGGAGAAGACUGCGGGUUCGAGUCGCGUACGGAACG cannot be ordered by yeast fitness: ≤ 0.5 for the first, ≤ 0.5 for the second.

Going from GUUCCGUUGGCGUAAUGGUAACGCGUAUCCCUCCUACGGAGAAGACUGCGGGUUCGAGUCCGGUACGGAACG to GUUCCGUUGGCGUAAUGGUAACGCGUCUCCGUCCUAAGGAGAAGACUGCGGGUUCGAGUCCCGUACGCAACG, the yeast fitness rises from ≤ 0.5 to 0.684.

First: GUUCCGUUGACGUAAUGGUAACGCGUCUCCCUACCAAGGAGAAGACUGCGGGUUCGAGUACCGUACGGAACG
Second: GUCCCGUUGGCGUAAUGGUAACGCGUCUCCCUCCUGAGGAGAAGACUGCGGGUUCGAGUCCCGUACGGAACG
The yeast fitness of the first is lower: ≤ 0.5 for the first, 0.91 for the second.

GUUCAGUUGGCGUAAUAGUAACGCGUCUCCCUCCUAAGGAGAAGAAUGCGGGUUGGAGUCCCGUACGGAACG and GUUCCGUUGGCGUAAUGGUAACGCGCGUCCCUCCUAAGGCGAAGACUGCGGGUUCGAGUCCCGUAUGGAACG cannot be ordered by yeast fitness: ≤ 0.5 for the first, ≤ 0.5 for the second.

GUUCCGUUGGCGUAAUGGUAGCGCGUCUACCUCCUAAGGAGAAGAUUGCGGGUUCGAGCCCCGUACGGAACG and GUCCCGUGGGCGUAAUGGUAACGCGUCUCCCAGCUAAGGAGAUGACUGCGGGUUCGAGUCUUGUACGGAACG cannot be ordered by yeast fitness: ≤ 0.5 for the first, ≤ 0.5 for the second.

Compared with GUUCCGUUGGCGUAAUGGUAACGCAUCUCCGUCCUAAGGAGAAGACUGCGGGUUCGAGUCCCGUACGGAACG, GUUCCGUUGGCGUAAUGGUGACGCGUAUCCAUCCUAAGGAGAAGACUGCGGGUUCGAGUCUCGUACGGAACG is lower in yeast fitness: 0.906 for the first, ≤ 0.5 for the second.

First: GUUCCGUUGGCGUAAUGGUAAUGCGUUUCCCUGCUAAGGAGAACACUGCGGGUUCGAGUCCCGUUCGGAACG
Second: GUUCUGUUGGCGUAAUGGUAACGCGUCUCCCUCCUAAGGAGACGACUGUAGGUUCGAGUCCCGUACGGAACG
The yeast fitness of the first is higher: 0.574 for the first, ≤ 0.5 for the second.

GUUCCGUUGGCGAAAUGGUAACGCGUCUCCCUCCUAAGGAGAAGACUGUGGGUCCGAGUCCUGUACGCAACG and GUUCCGUUGGCGUAAUGGUAACGGGUCUCCCUCCUAAGGAAAAAACUGCGGGAUCGAGUCCCGUAUGGAACG cannot be ordered by yeast fitness: ≤ 0.5 for the first, ≤ 0.5 for the second.

GUUCCGUUGGCGUAAUGGUGAGGCGUGUCUGUCCUAAGGAGAAGACUGCGCGUUCGAGUCCCAUGCGGAACG and GUUCCGUUGGCGUAAUGGUAACGCGUCUCCCUCCUAACGAGAAGUCUGCGGGUACGAGUCUCGUACGGAACG cannot be ordered by yeast fitness: ≤ 0.5 for the first, ≤ 0.5 for the second.

GUUCCGUUGGCGUAAAGGUAACGCGUCUCCCUCCUAAAGAGAAGACUGCGGGUUCGAGUCCAGUACGGUACG and GUUCCGUUGGCGUAAUGGUAACGCGCCUCCCUGCUAAGGAGUAGACUGCGGGUUCGAGUCCCGUACGGAACG cannot be ordered by yeast fitness: ≤ 0.5 for the first, ≤ 0.5 for the second.

First: GUUCCCUUGGCGUAAUGGUAACGCGUCUCCCUCUUAAGGAGAAGACUGCGGGUUCGAGUCCCGUAUGGAUCG
Second: GUUCCGUUGGCGUAAUGGUUACGCGUGUCGCUCCUCAGGAGAAGACUGCGGGUUCGAGUCCCGUACGGAUCG
The yeast fitness of the first is higher: 0.639 for the first, ≤ 0.5 for the second.

GUUCCGUUGGCGUAAUGGUAACGCGUCUCCCUCCUAAGGAGAAGACUGCGGGUCCGGGUCCCCUCCGGAACG and GAUCCGUUGGAGUAAUGGUAACGCGUCUCCCUCCUAACGAGAAGACUGCGGGUUCGAGUACCGUAUGGAACG cannot be ordered by yeast fitness: ≤ 0.5 for the first, ≤ 0.5 for the second.

Compared with GUUCCGUUGGCGUAAUGGUAACGCGUCUCCCUCCCAAGGAGAUGACAGCGGGUUCGAGUCCCGUACGGAACG, GUUCCGUUGGUGUAAUGGUAACGCGUCUCCAUCCUAAGGAGAAGACUGCGGGUUGGAGUACCGUACGGAGCG is higher in yeast fitness: ≤ 0.5 for the first, 0.535 for the second.

Compared with GUUCCGUUGGCGUAAUGGUAACGCGUCUCCCUCUUAAGGAGAAGACUGUGGGUUCGAGUCCCGUACGGUACG, GUUCCGUUGGCGUAAUGGUAACGCGUCUCCCUCCUAAGGAGGAGACUGCGGGUACGAGACCCGUACGGAACG is lower in yeast fitness: 0.607 for the first, 0.541 for the second.

GGUCCGUUGGCGUAAUGGUAACGCGUCUCCCUCCUAAGGAGAAGACUCCGGCUUCGAGUCCGGUAUGGAACG and GUUCCGUUGGUGUAAUGGUAACGCGUAUCCCUCCUAAGGAGAAGACUGCGGGUUCCAGUCCAGUCCGGAACG cannot be ordered by yeast fitness: ≤ 0.5 for the first, ≤ 0.5 for the second.

GUCCCGAUGGCGUAAUGGUAACGCGUCUCCCUCCUAAGGAGAACACUGCGGGUUCGAGUCUUCUAUGGGACG and GUUCCGUUGGCCUACUGGAAACGCGUCUCCCUCUUAAGGAGAAGACUGAGGGUUCGAGUCCCGUUCGGAACG cannot be ordered by yeast fitness: ≤ 0.5 for the first, ≤ 0.5 for the second.

GUUCCGUUGGCGUAAUGGUAAUGCGUCUCACUCCUAAGGAGCAGACUGCGGGUUCGAAUCCCGUACGGAACG and GUACCGUUGGCGUAAUGGUAACGGGUCUCCCUCCUAAGGAGAAGACUGCGGGUUCGUGUCCCGUACGGAACG cannot be ordered by yeast fitness: ≤ 0.5 for the first, ≤ 0.5 for the second.

Compared with GUUCCGUUGGCGUAAUGGUAACGUGUCUCCCUCCUAAGGAGAAGACUGCGGGUUCGAGUCCCGUACGAACCG, GUCCCGUUGGCGUAAUGGAAACGCGUGUCCCUCCUAAGGAGAAGACUGCGGGUUCGAGUCCUGUACGGAACG is lower in yeast fitness: 0.656 for the first, ≤ 0.5 for the second.

First: GUUGCGUUGGCGAAAUGGUAACGCGUCUCCCUCCUAAGGAGAAGACUGCGGGUUCGAGUCCCGUACGCAACG
Second: GGUCCGUUGGCGUCAUGGUAACGCGUCUCUCUCCUAAGGAGAAGACUGCGGGUGAGAGUCCCGUACGGAACG
The yeast fitness of the first is higher: 0.541 for the first, ≤ 0.5 for the second.

Going from GGUCCGUUGGCGUAAUGGUAGCGCGUCUCCCUCCUAAGGAGAAGACUGCGGGUUCGCGUCCCAUACGGAACG to GUUUCGUUGGCGUAAUGGUAACGCGUCUCCCUCCUAAGGAGAAGAUUGCGGGUUCGAGUCCCGUACGGUACG, the yeast fitness rises from ≤ 0.5 to 1.16.

Going from GUUCCGUUGGCGUAAUGGUAACGCGUCUCCCUCCUAAGGAGAAGACUGCGGAUUCGAAUGCCGUACGGAACG to GUUCCGUUGGCGUAAUGGUAACGCGUCUCCCUCCUAAGGAGAAGACUACAGGUACGAGUCCCGUACGGAACG, the yeast fitness rises from ≤ 0.5 to 0.597.

Going from GUUCCGUUGGAGUAAUGGUAACGCGUCUCCCUCCUCAGGAGGAGACUGAGGGUUCGAGUCCCGUACGGAACG to GUUCCGUUGGCGUAAUGGUAACGCGUCUCCCUCCUAAGGAGAAGGCUGCGGGUUCGAGUCCCGUACGGAGCG, the yeast fitness rises from ≤ 0.5 to 1.19.

GUUCCGUUGGCGUAAUGGAAACGCGUCUCGCUCCUGAGGAGAAGACUGCGGGUUCGUGUCCCGUUCGGAACG and GUUACGUUGGCGUAAUGGUAACGCGUCUCGCUCCUAAGGUGAAGUCUACGGGUUCGAGUCCCGUACGGAACG cannot be ordered by yeast fitness: ≤ 0.5 for the first, ≤ 0.5 for the second.

Compared with GUUCCGUUGGGGUAAUGGUAACGCGUCUCCCUCCUAAGCAGAAGACCGCGGGUUCGAGUAGCGUACGGUACG, GUUCCGUUGGCGUAAUGGUAACGCGUCUCCCUCCUAAGGAGAAGACUGCGGGUUUGAGUCCUGUACGGAACG is higher in yeast fitness: 0.528 for the first, 0.708 for the second.

Going from GUUCCGUUGGCGUAGUGGUAACGUGUCUUGCUCCGAAGGAGAAGACUGCGGGUUCGAGUCCCGUACGGAGCG to GUUCCGUUGGCGUAAUGGUAACGCGUCUCCCUCCUAAGGAGCAGACUCCGGGUUCGAGUCCCGUACAGAACG, the yeast fitness rises from ≤ 0.5 to 0.574.

Compared with GUUCCGUUGGUGUAAUGGUAACGCGUAUCCCUCCUAAGGAGAAGACUGCGGGUUCGAGUCCCGUACGGAACG, GUUCCGUUGGCGUAAUGGUAAGGCGUGUCCGUCCUAAGGAGAAGACUGCGGGUUCGAGUUCCGUACGGAACG is lower in yeast fitness: 0.791 for the first, ≤ 0.5 for the second.

Going from GUUCCGUUGGAGUAAUGGUAACGCGUCUCCCUCCUAAGGAGAAGACUGCCGGUUCGAGUCCCGUACGGAACG to GUUCCGUUGGCGUGAUGGUAACGCGUCUCCCUCCUAAGGAGAAGAUUGCCGGUUUGUGUCCGGUACGGAUCG, the yeast fitness rises from ≤ 0.5 to 0.54.

Compared with GUUGCGUUGGCGUAAUGGUAUCGCGUCUCCCUCCUAAGGAGAAGACUGGGGGUUCGAGUCCCGUAGGCAACG, GUUCCGCUGGCGUAAUGGGAACGCGUCUCCCUCCUAAGGAGAAGACUGCGGGUUCGAGUCGUGUACGGAACG is lower in yeast fitness: 0.673 for the first, 0.514 for the second.

Compared with GUUCCGUUGGCGUAAUGGUAACGCGUCUCCCUCUUAAGGAGAAGACUGUGGGUUCGAGUCCCGUCCGGAACG, GUUCCGUUGGCGUAAUGGCAACGCGUCUCUCUCCUAAGGAGAAGACUGCGGGUUGGACUCCCGUACGGAACG is lower in yeast fitness: 0.612 for the first, 0.533 for the second.

First: GUUCCGUAGGCGUAAUGGUAACGCGUCUCCCUCCUAAGGAGUAGACUGCGGGUUCGAGUCCCGUACGGAACG
Second: GUUCCGUUGGCCUAAUGGUAACGCGUUUCCCUCCUAAGGAGAAGACUGCGGGUUCGAGUCCCGUACGGAACG
The yeast fitness of the first is higher: 0.833 for the first, 0.805 for the second.

Going from GUUCCCUUGGCGUAAUGGUAACGCGUCUCCCUCUUAAGGAGAAAACUGCGGGUUGGAGUCCCGUAGGGAACG to GUUCCGUUGGCGUAAUGGUAACGCGUCUCCCUACUAAGGGGAAGACUGCGGGUUCGAGUCCCGUACGGAACG, the yeast fitness rises from 0.649 to 0.683.

First: GUUCCGUUGGCGUAAUGGCAACGCGUCUCCCUCCUAAGGAGAAGCCUGCGGGUUCGAGUCACGUACGGAACG
Second: GUUCCGUUGGCGUAAUGGUAACGCGUCUCCCUCCGAAGGAGAAAACUGCGGGUUCGAGUCCCGUACGGAACG
The yeast fitness of the first is lower: ≤ 0.5 for the first, 0.509 for the second.

GUUCUGUUGGCGUAAUGGUAACGCGUCUCACUGCUAAGGAGCAGACUGCGGGUUCGAGUCCAGUACGGAACG and GUUCUGUAGGCGUAAUGGUAGCGCGUCUCCCUCCUAAGGAGAAGACUGUGGGUUCGAGUCCCCUACGGAACG cannot be ordered by yeast fitness: ≤ 0.5 for the first, ≤ 0.5 for the second.

Compared with GUUCCGUUGGCGUAAUGGCAACGCGCCUCCCUCCUAAGGAGAAGACUGCGGGUUCGAGUCCCGUACGGAACG, GUUCCGUUGGCGUAGUGGUAACGCGGCUCCCUCCUAAGGAAAAGACUGCGGGUUCAAGUCCCGUACGGAACG is lower in yeast fitness: 0.928 for the first, ≤ 0.5 for the second.

In the case of GUUCCGUUGGCGUAGUGGUAACCCGUCACCCUCCUAAGGAGAAGACUGCGGGUUCGAGUCCCGUACGGAACG, the yeast fitness is reported as ≤ 0.5.
